Measurements published in ChEMBL document CHEMBL1140577, “Anticancer and anti-inflammatory activities of 1,8-naphthyridine-3-carboxamide derivatives” (Bioorg Med Chem Lett, 2007).
Active and inactive are the calls of the source. The calls are words filed in the database; no cut-off is given here.

Tested on: DU-145
Test: Cytotoxicity against human DU145 cells after 72 hrs by MTT assay
Type: functional, cell-based
Settings: DU-145, 72 h
Procedure, shortened: (§1)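 5000–10,000 cells seeded per well and exposed for 72 h in a CO₂ incubator to five concentrations, the highest 10 µM (top soluble). MTT (125 µg) added for 3 h, then lysed with 10% SDS–0.01 N HCl for 1 h. Absorbance read at 540 nm. % cytotoxicity = (1 − (treated−blank)/control)×100.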
In the case of `C#CCn1cc(C(=O)NCCCOC(=O)[C@H]2OC(C)(C)N(C(=O)OC(C)(C)C)[C@@H]2c2ccccc2)c(=O)c2ccc(Cl)nc21`, the IC50 is reported as > 10 µM. For `C#CCn1cc(C(=O)NCCCOC(=O)[C@@H](O)[C@@H](NC(=O)OC(C)(C)C)c2ccccc2)c(=O)c2ccc(Cl)nc21`, the IC50 was > 10 µM. In the case of `C#CCn1cc(C(=O)N[C@@H](C)CCOC(=O)[C@H](C)NC(=O)OC(C)(C)C)c(=O)c2ccc(Cl)nc21`, the IC50 is reported as > 10 µM. For `C#CCn1cc(C(=O)N[C@@H](C)CCOC(=O)[C@H]2CCCN2C(=O)OC(C)(C)C)c(=O)c2ccc(Cl)nc21`, the IC50 was > 10 µM.

Tested on: PA-1
Test: Cytotoxicity against human PA1 cells after 72 hrs by MTT assay
Type: functional, cell-based
Settings: PA-1, 72 h
Procedure, shortened: as §1
In the case of `C#CCn1cc(C(=O)NCCCOC(=O)[C@H]2OC(C)(C)N(C(=O)OC(C)(C)C)[C@@H]2c2ccccc2)c(=O)c2ccc(Cl)nc21`, the IC50 is reported as 6 µM. For `C#CCn1cc(C(=O)NCCCOC(=O)[C@@H](O)[C@@H](NC(=O)OC(C)(C)C)c2ccccc2)c(=O)c2ccc(Cl)nc21`, the IC50 was > 10 µM. In the case of `C#CCn1cc(C(=O)N[C@@H](C)CCOC(=O)[C@H](C)NC(=O)OC(C)(C)C)c(=O)c2ccc(Cl)nc21`, the IC50 is reported as 4.9 µM. Work on `C#CCn1cc(C(=O)N[C@@H](C)CCOC(=O)[C@H]2CCCN2C(=O)OC(C)(C)C)c(=O)c2ccc(Cl)nc21` yielded an IC50 of 5.2 µM.

Tested on: SW-620
Test: Cytotoxicity against human SW620 cells after 72 hrs by MTT assay
Type: functional, cell-based
Settings: SW-620, 72 h
Procedure, shortened: as §1
`C#CCn1cc(C(=O)NCCCOC(=O)[C@H]2OC(C)(C)N(C(=O)OC(C)(C)C)[C@@H]2c2ccccc2)c(=O)c2ccc(Cl)nc21` showed an IC50 of 3.96 µM. Compound `C#CCn1cc(C(=O)NCCCOC(=O)[C@@H](O)[C@@H](NC(=O)OC(C)(C)C)c2ccccc2)c(=O)c2ccc(Cl)nc21` has an IC50 of 3 µM. In the case of `C#CCn1cc(C(=O)N[C@@H](C)CCOC(=O)[C@H](C)NC(=O)OC(C)(C)C)c(=O)c2ccc(Cl)nc21`, the IC50 is reported as > 10 µM. Compound `C#CCn1cc(C(=O)N[C@@H](C)CCOC(=O)[C@H]2CCCN2C(=O)OC(C)(C)C)c(=O)c2ccc(Cl)nc21` has an IC50 of 3.3 µM.

Tested on: HBL-100
Test: Cytotoxicity against human HBL100 cells after 72 hrs by MTT assay
Type: functional, cell-based
Settings: HBL-100, 72 h
Procedure, shortened: as §1
With `C#CCn1cc(C(=O)NCCCOC(=O)[C@H]2OC(C)(C)N(C(=O)OC(C)(C)C)[C@@H]2c2ccccc2)c(=O)c2ccc(Cl)nc21` the IC50 was 1.37 µM. For `C#CCn1cc(C(=O)NCCCOC(=O)[C@@H](O)[C@@H](NC(=O)OC(C)(C)C)c2ccccc2)c(=O)c2ccc(Cl)nc21`, the IC50 was > 10 µM. In the case of `C#CCn1cc(C(=O)N[C@@H](C)CCOC(=O)[C@H](C)NC(=O)OC(C)(C)C)c(=O)c2ccc(Cl)nc21`, the IC50 is reported as > 10 µM. `C#CCn1cc(C(=O)N[C@@H](C)CCOC(=O)[C@H]2CCCN2C(=O)OC(C)(C)C)c(=O)c2ccc(Cl)nc21` showed an IC50 of 8.4 µM.

Tested on: K562
Test: Cytotoxicity against human K562 cells after 72 hrs by MTT assay
Type: functional, cell-based
Settings: K562, 72 h
Procedure, shortened: as §1
In the case of `C#CCn1cc(C(=O)NCCCOC(=O)[C@H]2OC(C)(C)N(C(=O)OC(C)(C)C)[C@@H]2c2ccccc2)c(=O)c2ccc(Cl)nc21`, the IC50 is reported as > 10 µM. For `C#CCn1cc(C(=O)NCCCOC(=O)[C@@H](O)[C@@H](NC(=O)OC(C)(C)C)c2ccccc2)c(=O)c2ccc(Cl)nc21`, the IC50 was > 10 µM. In the case of `C#CCn1cc(C(=O)N[C@@H](C)CCOC(=O)[C@H](C)NC(=O)OC(C)(C)C)c(=O)c2ccc(Cl)nc21`, the IC50 is reported as > 10 µM. In the case of `C#CCn1cc(C(=O)N[C@@H](C)CCOC(=O)[C@H]2CCCN2C(=O)OC(C)(C)C)c(=O)c2ccc(Cl)nc21`, the IC50 is reported as > 10 µM.

Tested on: not listed separately
Test: Antiinflammatory activity assessed as inhibition of TNFalpha secretion in LPS-induced C57BL/6 mouse dendritic cells at 1 ug/mL after 24 hrs by ELISA
Type: functional
Settings: C57BL/6, Dendritic cell
Procedure, shortened: (§2)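 DCs grown from femoral bone marrow of 8–12-week-old C57BL/6 mice in RPMI-1640 with 10% FBS and rmGM-CSF (20 ng/ml), 37 °C, 5% CO₂. Immature DCs stimulated with LPS (100 ng/ml) and exposed to compounds (0.001–10 µg/ml range) for 24 h. Cytokine in supernatant quantified by ELISA. % change = (B−A)/A×100, where A is LPS-stimulated DCs without compound.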
In the case of `C#CCn1cc(C(=O)NCCCOC(=O)[C@H]2OC(C)(C)N(C(=O)OC(C)(C)C)[C@@H]2c2ccccc2)c(=O)c2ccc(Cl)nc21`, the inhibition at 1 µg/mL is reported as > 50%. For `C#CCn1cc(C(=O)NCCCOC(=O)[C@@H](O)[C@@H](NC(=O)OC(C)(C)C)c2ccccc2)c(=O)c2ccc(Cl)nc21`, the inhibition at 1 µg/mL was > 50%.

Tested on: not listed separately
Test: Cytotoxicity against human MIA PaCa cells after 72 hrs by MTT assay
Type: functional, cell-based
Settings: not given
Procedure, shortened: as §1
With `C#CCn1cc(C(=O)NCCCOC(=O)[C@H]2OC(C)(C)N(C(=O)OC(C)(C)C)[C@@H]2c2ccccc2)c(=O)c2ccc(Cl)nc21` the IC50 was > 10 µM. For `C#CCn1cc(C(=O)NCCCOC(=O)[C@@H](O)[C@@H](NC(=O)OC(C)(C)C)c2ccccc2)c(=O)c2ccc(Cl)nc21`, the IC50 was > 10 µM. With `C#CCn1cc(C(=O)N[C@@H](C)CCOC(=O)[C@H](C)NC(=O)OC(C)(C)C)c(=O)c2ccc(Cl)nc21` the IC50 was > 10 µM. With `C#CCn1cc(C(=O)N[C@@H](C)CCOC(=O)[C@H]2CCCN2C(=O)OC(C)(C)C)c(=O)c2ccc(Cl)nc21` the IC50 was > 10 µM.

Tested on: A549
Test: Cytotoxicity against human A549 cells after 72 hrs by MTT assay
Type: functional, cell-based
Settings: A549, 72 h
Procedure, shortened: as §1
With `C#CCn1cc(C(=O)NCCCOC(=O)[C@H]2OC(C)(C)N(C(=O)OC(C)(C)C)[C@@H]2c2ccccc2)c(=O)c2ccc(Cl)nc21` the IC50 was > 10 µM. For `C#CCn1cc(C(=O)NCCCOC(=O)[C@@H](O)[C@@H](NC(=O)OC(C)(C)C)c2ccccc2)c(=O)c2ccc(Cl)nc21`, the IC50 was > 10 µM. For `C#CCn1cc(C(=O)N[C@@H](C)CCOC(=O)[C@H](C)NC(=O)OC(C)(C)C)c(=O)c2ccc(Cl)nc21`, the IC50 was > 10 µM. With `C#CCn1cc(C(=O)N[C@@H](C)CCOC(=O)[C@H]2CCCN2C(=O)OC(C)(C)C)c(=O)c2ccc(Cl)nc21` the IC50 was > 10 µM.

Tested on: Dendritic cell
Test: Antiinflammatory activity assessed as inhibition of IP-10 secretion in LPS-induced C57BL/6 mouse dendritic cells after 24 hrs by ELISA
Type: functional, cell-based
Settings: not given
Procedure, shortened: as §2
With `C#CCn1cc(C(=O)NCCCOC(=O)[C@@H](O)[C@@H](NC(=O)OC(C)(C)C)c2ccccc2)c(=O)c2ccc(Cl)nc21` the Activity was “Active”.

Tested on: NIH3T3 (Mus musculus)
Test: Cytotoxicity against mouse NIH3T3 cells after 72 hrs by MTT assay
Settings: NIH3T3, 72 h
In the case of `C#CCn1cc(C(=O)NCCCOC(=O)[C@H]2OC(C)(C)N(C(=O)OC(C)(C)C)[C@@H]2c2ccccc2)c(=O)c2ccc(Cl)nc21`, the IC50 is reported as > 10 µM. In the case of `C#CCn1cc(C(=O)NCCCOC(=O)[C@@H](O)[C@@H](NC(=O)OC(C)(C)C)c2ccccc2)c(=O)c2ccc(Cl)nc21`, the IC50 is reported as 7.84 µM. With `C#CCn1cc(C(=O)N[C@@H](C)CCOC(=O)[C@H](C)NC(=O)OC(C)(C)C)c(=O)c2ccc(Cl)nc21` the IC50 was > 10 µM. For `C#CCn1cc(C(=O)N[C@@H](C)CCOC(=O)[C@H]2CCCN2C(=O)OC(C)(C)C)c(=O)c2ccc(Cl)nc21`, the IC50 was > 10 µM.

Tested on: KB
Test: Cytotoxicity against human KB cells after 72 hrs by MTT assay
Type: functional, cell-based
Settings: not given
Procedure, shortened: as §1
In the case of `C#CCn1cc(C(=O)NCCCOC(=O)[C@H]2OC(C)(C)N(C(=O)OC(C)(C)C)[C@@H]2c2ccccc2)c(=O)c2ccc(Cl)nc21`, the IC50 is reported as > 10 µM. For `C#CCn1cc(C(=O)NCCCOC(=O)[C@@H](O)[C@@H](NC(=O)OC(C)(C)C)c2ccccc2)c(=O)c2ccc(Cl)nc21`, the IC50 was > 10 µM. For `C#CCn1cc(C(=O)N[C@@H](C)CCOC(=O)[C@H](C)NC(=O)OC(C)(C)C)c(=O)c2ccc(Cl)nc21`, the IC50 was 8.3 µM. `C#CCn1cc(C(=O)N[C@@H](C)CCOC(=O)[C@H]2CCCN2C(=O)OC(C)(C)C)c(=O)c2ccc(Cl)nc21` gave an IC50 of 6.6 µM.

Tested on: not listed separately
Test: Antiinflammatory activity assessed as inhibition of IL1-beta secretion in LPS-induced C57BL/6 mouse dendritic cells after 24 hrs by ELISA
Type: functional, Dendritic cell
Settings: not given
Procedure, shortened: as §2
With `C#CCn1cc(C(=O)NCCCOC(=O)[C@@H](O)[C@@H](N)c2ccccc2)c(=O)c2ccc(Cl)nc21` the Inhibition was >50%. In the case of `C#CCn1cc(C(=O)NCCCOC(=O)[C@H]2OC(C)(C)N(C(=O)OC(C)(C)C)[C@@H]2c2ccccc2)c(=O)c2cccnc21`, the Inhibition is reported as >50%. For `C#CCn1cc(C(=O)NCCCOC(=O)[C@H]2OC(C)(C)N(C(=O)OC(C)(C)C)[C@@H]2c2ccccc2)c(=O)c2ccc(Cl)nc21`, the Inhibition was >50%.
